# In all, about 360,000 compounds went through this assay and about 740 (0.21%) were called active. For the sample, actives were picked, then their nearest neighbours and some compounds at random. Values without a mark were called inactive.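 How the source made its calls: active means mean lysis activity across replicates of at least 80%, whatever share of replicates individually reach that level; inactive means mean lysis activity below 80%.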
# Assay: Cryptococcus neoformans cell lysis inducers, primary screen, AK release luminescence, single concentration (AID 651654)
# Settings: C. neoformans lysis, adenylate kinase release luminescence, 4 h; at 15 µM; stronger effect = higher value; normalised: neutral wells 0, clomiphene wells 100
# Outline: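 Assay system: C. neoformans cells. Amount: yeast cell density of 5 × 10^6 cells/mL. Technique: AK luminescence. Buffer or medium: YPD. Times: static 4 h at 37 °C with compound, 1 h detection. Dosing: single-point compound dose. Read-out: lysis from increased AK signal.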
row,SMILES,lysis activity
1,Cc1ccc(S(=O)(=O)N(C)C[C@@H]2Oc3ccc(NS(=O)(=O)c4c(C)noc4C)cc3CC(=O)N([C@H](C)CO)C[C@H]2C)cc1,1.73%
2,C[C@@H](NC(=O)C[C@@H]1CC[C@H](NC(=O)Cc2ccccn2)[C@H](CO)O1)c1ccccc1,-0.901%
3,Cc1cc(C(=O)Nc2ccc3c(c2)C(=O)N(C)[C@@H]2CC[C@H](CC(=O)NC4CCCC4)O[C@@H]2CO3)no1,3.44%
4,C[C@H](CO)N1C[C@H](C)[C@@H](CN(C)S(=O)(=O)c2ccc(Cl)cc2)Oc2ccc(NS(C)(=O)=O)cc2CC1=O,-5.34%
5,COc1cccc(NC(=O)C[C@H]2CC[C@@H]3[C@@H](COc4ccc(NC(=O)C5CCOCC5)cc4C(=O)N3C)O2)c1,1.2%
6,CCN(C[C@H]1[C@H](c2ccccc2)[C@H](CO)N1C(=O)C1CC1)C(=O)NC1CCCC1,3.3%
7,O=C(C[C@H]1CC[C@H]2[C@@H](COC[C@H](O)CN2C(=O)Nc2ccc(Cl)cc2)O1)NCC1CC1,-8.94%
8,C[C@H]1CN([C@@H](C)CO)C(=O)c2cc(NC(=O)Nc3ccc4c(c3)OCO4)ccc2O[C@@H]1CN(C)CC1CCCCC1,81.3% (active)
9,CO[C@H]1CN(C)C(=O)c2cc(NS(=O)(=O)CC(F)(F)F)ccc2OC[C@@H](C)N(Cc2nccs2)C[C@@H]1C,0.476%
10,C[C@@H]1CN([C@H](C)CO)C(=O)c2cc(NC(=O)CCCN(C)C)ccc2O[C@H]1CN(C)Cc1ccc(C(=O)O)cc1,-1.44%
11,COc1ccc(S(=O)(=O)N2C[C@H](O)COC[C@@H]3O[C@H](CC(=O)NCCN4CCCCC4)CC[C@H]32)cc1,0.16%
12,O=C(c1ccncc1)N1CC[C@@H]2[C@H]1c1cc(Br)ccc1N[C@@H]2CO,-16.8%
13,CC(=O)N(C)C[C@@H]1Oc2cc(-c3cncnc3)ccc2S(=O)(=O)N([C@@H](C)CO)C[C@H]1C,0.747%
14,COc1ccccc1S(=O)(=O)N[C@@H]1CC[C@@H](CCn2cc(C3CCCCC3)nn2)O[C@H]1CO,18.5%
15,C[C@H]1CN([C@@H](C)CO)C(=O)c2cccc(NC(=O)C3CCOCC3)c2O[C@@H]1CN(C)C,-5.09%
16,Cn1cnc(CCNC(=O)C[C@@H]2CC[C@@H]3[C@H](COC[C@@H](O)CN3C(=O)Nc3ccccc3)O2)c1,1.75%
17,C[C@@H]1CN([C@H](C)CO)C(=O)c2cc(NC(=O)CCCCCC(=O)Nc3ccccc3N)ccc2O[C@@H]1CN(C)Cc1ccncc1,0.608%
18,CCCNC(=O)C[C@H]1C[C@@H]2c3cc(NC(=O)C4CCOCC4)ccc3O[C@@H]2[C@H](CO)O1,1.8%
19,COc1cccc(-c2ccc3n(c2=O)C[C@@H]2[C@@H](CO)[C@H](C(=O)NCC4CC4)N(C(=O)NC(C)C)[C@H]32)c1,-2.16%
20,C/C=C/c1ccc2c(c1)O[C@@H](CN(C)S(=O)(=O)c1ccc(F)cc1)[C@@H](C)CN([C@H](C)CO)S2(=O)=O,3%
21,C[C@@H]1CN([C@H](C)CO)C(=O)c2cc(C#CC3CC3)cnc2O[C@@H]1CN(C)Cc1cccc(C(=O)O)c1,-8.03%
22,CCCC(=O)Nc1ccc2c(c1)C(=O)N(C)[C@@H]1CC[C@H](CC(=O)Nc3cn(C)nc3C)O[C@H]1CO2,6.15%
23,COCC(=O)Nc1ccc2c(c1)[C@H]1C[C@H](CC(=O)OC)O[C@@H](CO)[C@H]1O2,-5.98%

row,SMILES,lysis activity
1,C[C@@H]1CCCCO[C@H](CN(C)S(C)(=O)=O)[C@@H](C)CN([C@H](C)CO)C(=O)c2cc(NC(=O)Nc3ccc4c(c3)OCO4)ccc2O1,50.4%
2,Cc1noc(C)c1NC(=O)Nc1ccc2c(c1)C(=O)N([C@@H](C)CO)C[C@H](C)[C@H](CN(C)CC1CCCCC1)O2,80.5% (active)
3,CC(C)NC(=O)N(C)C[C@H]1Oc2cc(-c3cncnc3)ccc2S(=O)(=O)N([C@@H](C)CO)C[C@H]1C,-2.43%
4,COc1cccc(C(=O)Nc2ccc3c(c2)C(=O)N(C)C[C@@H](OC)[C@@H](C)CN(C)[C@@H](C)CO3)c1,-1.94%
5,COC(=O)C[C@H]1C[C@H]2c3cc(NC(=O)Nc4ccccc4F)ccc3O[C@H]2[C@H](CO)O1,11.5%
6,Cc1noc(C)c1S(=O)(=O)Nc1ccc2c(c1)C(=O)N([C@@H](C)CO)C[C@H](C)[C@H](CN(C)CC1CCCCC1)OCCCC[C@H](C)O2,1.9%
7,Cc1noc(C)c1NC(=O)Nc1ccc2c(c1)C(=O)N([C@@H](C)CO)C[C@@H](C)[C@H](CN(C)C)O2,-2.64%
8,CN1c2ccc(-c3ccccc3)cc2[C@H]2[C@H](CCN2C(=O)c2ccc3c(c2)OCO3)[C@H]1CO,-10.3%
9,CO[C@@H]1CN(C)C(=O)c2cc(NC(=O)c3ccno3)ccc2OC[C@@H](C)N(S(C)(=O)=O)C[C@@H]1C,0.04%
10,C[C@H](CO)N1C[C@H](C)[C@@H](CN(C)Cc2ccccc2C(F)(F)F)OCc2cn(nn2)CCCC1=O,-8.12%
11,C[C@@H]1CCCCO[C@@H](CN(C)S(C)(=O)=O)[C@H](C)CN([C@@H](C)CO)C(=O)c2cc(NS(=O)(=O)c3cccs3)ccc2O1,0.965%
12,O=C(CN1CCOCC1)NC[C@@H]1N[C@@H](CO)[C@@H]1c1ccc(-c2ccccc2)cc1,4.94%
13,C[C@H](CO)N1C[C@H](C)[C@H](CN(C)C(=O)c2ccccc2)OCCCC[C@H](C)Oc2ccc(N(C)C)cc2C1=O,1.62%
14,CO[C@@H]1CN(C)C(=O)c2cc(NC(=O)C3CC3)ccc2OC[C@H](C)N(Cc2ccc(F)cc2)C[C@@H]1C,0.205%
15,Cc1cccc(S(=O)(=O)N2CC[C@@H]3[C@H]2c2cc(C#Cc4ccc(F)cc4)ccc2N[C@@H]3CO)c1,-3.22%
16,CO[C@@H](CN(C)C(=O)Nc1ccc(F)cc1)[C@H](C)CN(Cc1ccccc1Cl)[C@@H](C)CO,13.4%
17,C/C=C/c1ccc([C@H]2[C@@H](CNC(=O)NC(C)C)N(C(=O)C3CCC3)[C@H]2CO)cc1,-1.4%
18,Cc1ccc(S(=O)(=O)Nc2cccc3c2O[C@@H](CN(C)CC2CCCCC2)[C@H](C)CN([C@@H](C)CO)C3=O)cc1,-1.1%
19,COc1cccc(S(=O)(=O)N2C[C@@H](O)COC[C@H]3O[C@H](CC(=O)N4CCCCC4)CC[C@@H]32)c1,52.9%
20,COc1ccc(S(=O)(=O)N(C)C[C@@H]2Oc3ccc(NC(=O)CCC(F)(F)F)cc3C(=O)N([C@@H](C)CO)C[C@H]2C)cc1,2.26%
21,C[C@@H]1CN([C@@H](C)CO)C(=O)c2cc(NS(=O)(=O)c3cn(C)cn3)ccc2O[C@@H](C)CCCCO[C@H]1CN(C)S(=O)(=O)c1cn(C)cn1,1.43%
22,CCC(=O)N1[C@@H]2c3ccc(-c4cccnc4)c(=O)n3C[C@H]1[C@H](CO)[C@H]2C(=O)N1CCc2ccccc2C1,-6.94%
23,C[C@H]1CN([C@@H](C)CO)S(=O)(=O)c2ccc(C3=CCCC3)cc2O[C@H]1CN(C)Cc1cccc(C(=O)O)c1,0.868%

row,SMILES,lysis activity
1,Cc1noc(C)c1S(=O)(=O)Nc1ccc2c(c1)CC(=O)N([C@H](C)CO)C[C@H](C)[C@H](CN(C)S(=O)(=O)c1cn(C)cn1)O2,-4.65%
2,C[C@H](CO)N1C[C@H](C)[C@@H](CN(C)CC2CCOCC2)Oc2ncc(C#Cc3ccc(F)cc3)cc2C1=O,1.59% (active)
3,C[C@@H]1CN([C@@H](C)CO)C(=O)c2cccc(NC(=O)Nc3ccc(C(F)(F)F)cc3)c2O[C@@H]1CN(C)S(=O)(=O)c1ccc(F)cc1,28.4%
4,Cc1noc(C)c1NC(=O)Nc1ccc2c(c1)C(=O)N([C@@H](C)CO)C[C@H](C)[C@H](CN(C)S(=O)(=O)c1ccc(Cl)cc1)O2,96.2% (active)
5,CCCNC(=O)N1[C@H](CNC(=O)c2cccc(F)c2)[C@H](c2ccccc2)[C@@H]1CO,-0.391%
6,CC(C)C#Cc1ccc2c(c1)O[C@H](CN(C)Cc1ccccc1)[C@H](C)CN([C@@H](C)CO)S2(=O)=O,14.5%
7,C[C@H](CO)N1C[C@H](C)[C@H](CN(C)C(=O)Nc2ccc(C(F)(F)F)cc2)Oc2ccc(NC(=O)C3CC3)cc2C1=O,8.67%
8,C[C@@H]1CN([C@H](C)CO)S(=O)(=O)c2ccc(C3=CCCC3)cc2O[C@H]1CN(C)C(=O)c1ccccc1,2.54%
9,O=C(C[C@H]1CC[C@@H]2[C@H](COC[C@@H](O)CN2C(=O)Nc2ccc(Cl)cc2)O1)NC1Cc2ccccc2C1,-3.01%
10,C[C@H]1CN([C@@H](C)CO)C(=O)c2ccccc2-c2ccccc2CO[C@H]1CN(C)S(=O)(=O)c1ccccc1C#N,1.59%
11,Cc1ccc(S(=O)(=O)N[C@H]2CC[C@@H](CC(=O)NCCCN(C)C)O[C@H]2CO)cc1,-1.04%
12,CCCNC(=O)[C@@H]1[C@@H](CO)[C@@H]2Cn3c(cccc3=O)[C@H]1N2C(=O)C1CC1,1.83%
13,CC(=O)N1[C@H](CO)[C@@H](c2ccc(-c3ccc(F)cc3)cc2)[C@H]1CNC(=O)C1CC1,-1.15%
14,COc1cccc(S(=O)(=O)Nc2ccc3c(c2)[C@H]2C[C@H](CC(=O)O)O[C@H](CO)[C@H]2O3)c1,-0.106%
15,C[C@@H]1CN([C@H](C)CO)C(=O)c2cccc(NS(=O)(=O)c3cn(C)cn3)c2O[C@H]1CN(C)CC1CC1,-3.67%
16,C[C@H]1CN([C@@H](C)CO)C(=O)c2cccc(NC(=O)Nc3ccccc3)c2O[C@@H]1CN(C)S(=O)(=O)c1ccc(F)cc1,-1.52%
17,C[C@@H]1CN([C@H](C)CO)S(=O)(=O)c2ccc(-c3cncnc3)cc2O[C@@H]1CN(C)Cc1ccccn1,-14.8%
18,CC(C)NC(=O)N(C)C[C@H]1Oc2c(NC(=O)c3ccncc3)cccc2C(=O)N([C@@H](C)CO)C[C@H]1C,-2.5%
19,Cc1cc(C(=O)Nc2ccc3c(c2)C(=O)N(C)[C@@H]2CC[C@@H](CC(=O)NC4CCCC4)O[C@@H]2CO3)no1,1.38%
20,CO[C@H]1CN(C)C(=O)c2cc(NC(=O)C3CC3)ccc2OC[C@@H](C)N(Cc2cc(F)ccc2F)C[C@H]1C,0.743%
21,CCCNC(=O)N1[C@@H]2c3cccc(=O)n3C[C@H]1[C@H](CO)[C@H]2C(=O)NCC(F)(F)F,-3.09%
22,COc1ccccc1NC(=O)N[C@H]1CC[C@H](CCn2cc(-c3cccnc3)nn2)O[C@@H]1CO,-0.992%
